Converted amounts (≈) assume the structure as drawn.
Assays:
[1] = Inhibitory activity against recombinant Glutamate Racemase from Streptococcus pneumoniae expressed in Escherichia coli
Method in brief: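 Enzyme purified by Ni(II) IMAC, imidazole gradient, from E. coli paste overexpressing the S. pneumoniae racemase; dialysed into Tris-HCl pH 7.8 with β-mercaptoethanol. Enzyme (6 µg mL-1) with 10 mM L-glutamate, inhibitor added before enzyme, 15 min at room temperature. Quenched with Marfey's reagent; derivatised 60 min at 40 °C. D/L-Glu separated by C18 HPLC, A340. Conversion from D/(D+L) peak areas over decreasing inhibitor concentrations gives IC50.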

Streptococcus pneumoniae [2] = assay: In vitro whole cell growth inhibition against PN-R6 strain of Streptococcus pneumoniae; type: functional
Method in brief: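 NCCLS microtiter broth dilution. Compounds in DMSO, 2-fold serial dilutions from 250 to 0.25 µg/mL in Mueller–Hinton II broth plus 5% lysed horse blood. Inoculum 5 × 10^5 CFU/mL; final DMSO 2.5%. Incubated overnight at 35 °C. MIC is the lowest concentration visibly inhibiting growth.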

Moraxella catarrhalis = assay: Antibacterial activity against Moraxella catarrhalis BC-1 strain; type: functional
Streptococcus pneumoniae [3] = assay: Antibacterial activity against Streptococcus pneumoniae R6 strain; type: functional
Staphylococcus aureus = assay: Antibacterial activity against Staphylococcus aureus 027 strain; type: functional
Streptococcus pneumoniae [4] = assay: Antibacterial activity against Streptococcus pneumoniae Park1 strain; type: functional

| SMILES | IC50 [1] [µg/mL] | MIC (Streptococcus pneumoniae [2]) [µg/mL] | MIC (Moraxella catarrhalis) [µg/mL] | MIC (Streptococcus pneumoniae [3]) [µg/mL] | MIC (Staphylococcus aureus) [µg/mL] | MIC (Streptococcus pneumoniae [4]) [µg/mL] |
| --- | --- | --- | --- | --- | --- | --- |
| N[C@H](C[C@H](Cc1ccc(C(F)(F)F)cc1)C(=O)O)C(=O)O | 0.8 | 7.8 (≈ 25.6 µM) |  |  |  |  |
| N[C@H](C[C@H](Oc1ccc(-c2ccccc2)cc1)C(=O)O)C(=O)O | 8.2 | 31.3 (≈ 99.3 µM) |  |  |  |  |
| N[C@H](C[C@H](Cc1cc2ccccc2o1)C(=O)O)C(=O)O | 0.1 | 0.24 (≈ 0.866 µM) |  |  |  |  |
| CC(C)(C)c1ccc(C[C@@H](C[C@@H](N)C(=O)O)C(=O)O)cc1 | 0.6 | 1 (≈ 3.41 µM) |  |  |  |  |
| COc1ccc(C[C@@H](C[C@@H](N)C(=O)O)C(=O)O)cc1 | 0.1 | 0.5 (≈ 1.87 µM) |  |  |  |  |
| N[C@H](C[C@H](Cc1ccc(-c2ccc3ccccc3c2)cc1)C(=O)O)C(=O)O | 0.42 | 7.8 (≈ 21.5 µM) |  |  |  |  |
| N[C@H](C[C@H](Cc1cccc(-c2ccco2)c1)C(=O)O)C(=O)O | 0.5 | 0.24 (≈ 0.791 µM) |  |  |  |  |
| N[C@H](C[C@H](Cc1cccc(C(F)(F)F)c1)C(=O)O)C(=O)O | 0.8 | 0.5 (≈ 1.64 µM) |  |  |  |  |
| COc1cccc(C[C@@H](C[C@@H](N)C(=O)O)C(=O)O)c1 | 0.2 | 0.5 (≈ 1.87 µM) |  |  |  |  |
| N[C@H](C[C@H](Cc1cc2ccccc2[nH]1)C(=O)O)C(=O)O | 9.8 | 62.5 (≈ 226 µM) |  |  |  |  |
| N[C@H](C[C@H](CCCc1ccccc1)C(=O)O)C(=O)O | 0.5 | 3.9 (≈ 14.7 µM) |  |  |  |  |
| N[C@H](C[C@H](C/C=C/c1ccccc1)C(=O)O)C(=O)O | 0.1 | 0.4 (≈ 1.52 µM) |  |  |  |  |
| N[C@H](C[C@H](Cc1nc2ccccc2s1)C(=O)O)C(=O)O | 0.38 | 0.24 (≈ 0.815 µM) |  |  |  |  |
| N[C@H](C[C@H](Cc1ccc(Cl)cc1)C(=O)O)C(=O)O | 0.3 | 0.5 (≈ 1.84 µM) |  |  |  |  |
| COc1cc(C[C@@H](C[C@@H](N)C(=O)O)C(=O)O)cc(OC)c1OC | 81 | > 250 |  |  |  |  |
| N[C@H](C[C@H](Cc1ccccc1Br)C(=O)O)C(=O)O | 6.3 | 31.3 (≈ 99 µM) |  |  |  |  |
| N[C@H](C[C@H](Cc1cccc(-c2ccccc2)c1)C(=O)O)C(=O)O | 0.7 | 0.5 (≈ 1.6 µM) |  |  |  |  |
| N[C@H](C[C@H](Cc1cccc2ccccc12)C(=O)O)C(=O)O | 5.6 | 3.9 (≈ 13.6 µM) |  |  |  |  |
| N[C@H](C[C@H](C/C=C/C=C/c1ccccc1)C(=O)O)C(=O)O | 9.1 | 3.9 (≈ 13.5 µM) |  |  |  |  |
| N[C@H](C[C@H](Cc1cccc(-c2cc3ccccc3s2)c1)C(=O)O)C(=O)O | 0.3 | 0.5 (≈ 1.35 µM) |  |  |  |  |
| N[C@H](C[C@H](Cc1ccccc1-c1ccccc1)C(=O)O)C(=O)O | > 100 | > 250 |  |  |  |  |
| N[C@H](C[C@H](Cc1csc2ccccc12)C(=O)O)C(=O)O | 1.7 | 7.8 (≈ 26.6 µM) |  |  |  |  |
| N[C@H](C[C@H](Cc1cccc([N+](=O)[O-])c1)C(=O)O)C(=O)O | 5.2 | 2 (≈ 7.09 µM) |  |  |  |  |

| SMILES | IC50 [1] [µg/mL] | MIC (Streptococcus pneumoniae [2]) [µg/mL] | MIC (Moraxella catarrhalis) [µg/mL] | MIC (Streptococcus pneumoniae [3]) [µg/mL] | MIC (Staphylococcus aureus) [µg/mL] | MIC (Streptococcus pneumoniae [4]) [µg/mL] |
| --- | --- | --- | --- | --- | --- | --- |
| N[C@H](C[C@H](Cc1ccc(NS(=O)(=O)c2ccccc2)cc1)C(=O)O)C(=O)O | 10.2 | > 250 |  |  |  |  |
| N[C@H](C[C@H](CC#Cc1ccccc1)C(=O)O)C(=O)O | 0.37 | 2 (≈ 7.65 µM) |  |  |  |  |
| N[C@H](C[C@H](Cc1cccc(Cl)c1)C(=O)O)C(=O)O | 3.4 | 1 (≈ 3.68 µM) |  |  |  |  |
| N[C@H](C[C@H](Cc1cccs1)C(=O)O)C(=O)O | 0.1 | 1 (≈ 4.11 µM) |  |  |  |  |
| N[C@H](C[C@H](Cc1cccc(Br)c1)C(=O)O)C(=O)O | 0.13 | 0.5 (≈ 1.58 µM) |  |  |  |  |
| N[C@H](C[C@H](Cc1ccccc1Cl)C(=O)O)C(=O)O | 7.1 | 3.9 (≈ 14.4 µM) |  |  |  |  |
| N[C@H](C[C@H](Cc1sc2ccccc2c1Cl)C(=O)O)C(=O)O | 0.01 | 0.5 (≈ 1.53 µM) |  |  |  |  |
| N[C@H](C[C@H](C/C=C/c1ccc2ccccc2c1)C(=O)O)C(=O)O | 0.5 | 0.5 (≈ 1.6 µM) |  |  |  |  |
| N[C@H](C[C@H](Oc1ccc(Oc2ccccc2)cc1)C(=O)O)C(=O)O | 46.3 | 125 (≈ 377 µM) |  |  |  |  |
| N[C@H](C[C@H](CCCC1CCCCC1)C(=O)O)C(=O)O | 0.6 | 2 (≈ 7.37 µM) |  |  |  |  |
| N[C@H](C[C@H](Cc1ccc(-c2ccccc2)cc1)C(=O)O)C(=O)O | 0.078 | 1 (≈ 3.19 µM) |  |  |  |  |
| N[C@H](C[C@H](Cc1cc(Cl)cc(Cl)c1)C(=O)O)C(=O)O | 3 | 3.9 (≈ 12.7 µM) |  |  |  |  |
| N[C@H](C[C@H](Cc1ccc2ccccc2c1)C(=O)O)C(=O)O | 0.1 | 0.25 (≈ 0.87 µM) | 62.5 (≈ 218 µM) | 0.25 (≈ 0.87 µM) | > 250 | 3.9 (≈ 13.6 µM) |
| N[C@H](C[C@H](Cc1ccccc1)C(=O)O)C(=O)O | 0.3 | 0.5 (≈ 2.11 µM) |  |  |  |  |
| N[C@H](C[C@H](Cc1ccc(-c2ccsc2)cc1)C(=O)O)C(=O)O | 0.32 | 0.24 (≈ 0.751 µM) |  |  |  |  |
| N[C@H](C[C@H](Cc1cc2ccccc2s1)C(=O)O)C(=O)O | 0.036 | 0.24 (≈ 0.818 µM) | > 250 | 0.24 (≈ 0.818 µM) | > 250 | 0.24 (≈ 0.818 µM) |
| C#CC[C@@H](C[C@@H](N)C(=O)O)C(=O)O | 5.5 | 31.3 (≈ 169 µM) |  |  |  |  |
| N[C@H](C[C@H](CNC(=O)c1ccccc1)C(=O)O)C(=O)O | 9.4 | 62.5 (≈ 223 µM) |  |  |  |  |
| N[C@H](C[C@H](Cc1cc(C(F)(F)F)cc(C(F)(F)F)c1)C(=O)O)C(=O)O | > 100 | > 250 |  |  |  |  |
| N[C@H](C[C@H](Cc1ccc([N+](=O)[O-])cc1)C(=O)O)C(=O)O | 5.2 | 2 (≈ 7.09 µM) |  |  |  |  |
| N[C@H](C[C@H](Cc1ccc(NC(=O)Nc2ccccc2)cc1)C(=O)O)C(=O)O | 0.49 | 15.6 (≈ 42 µM) |  |  |  |  |
| N[C@H](C[C@H](Oc1ccccc1)C(=O)O)C(=O)O | 26.5 | 62.5 (≈ 261 µM) |  |  |  |  |
| N[C@H](C[C@H](Cc1ccc(-c2cc3ccccc3s2)cc1)C(=O)O)C(=O)O | 0.65 | 3.9 (≈ 10.6 µM) |  |  |  |  |

Reference: ChEMBL document CHEMBL1135748, “4-Substituted D-glutamic acid analogues: the first potent inhibitors of glutamate racemase (MurI) enzyme with antibacterial activity” (J Med Chem, 2002)
